Molecules are shown by their SMILES. The source made the active and inactive calls. The calls are words filed in the database; no cut-off is given here. Peptide text beside a SMILES is read from it. * marks the point of attachment. Dnp = O=[N+]([O-])c1ccc(*)c([N+](=O)[O-])c1

In data set [1] the test system is MDA-MB-231. Put plainly: Cytotoxicity against human MDA-MB-231 cells assessed as increase in cell lysis at 0.5 to 1 uM incubated for 5 mins at pH 6 to 7.4 followed by compound washout prior to human haNK cell addition at 5:1 effector to target ratio measured after 4 hrs by LDH release assay. The format is cell-based. The following applies: mda-mb-231, pH 6, 4 h. (Release of lactate dehydrogenase indicates damage to the cell membrane.)

Data set [2] relates to MDA-MB-231. Nature of the data set: Cytotoxicity against human MDA-MB-231 cells assessed as increase in cell lysis at 0.5 to 1 uM incubated for 5 mins at pH 6 to 7.4 followed by compound washout prior to human PBMC addition at 50:1 effector to target ratio measured after 4 hrs by LDH release assay. The following applies: mda-mb-231, pH 6, 4 h.
For data set [3], the system named is MDA-MB-231. Put plainly: Cytotoxicity against human MDA-MB-231 cells assessed as increase in cell lysis at <=10 uM measured after 4 hrs by LDH release assay. To be noted: mda-mb-231, 4 h. Format: cell-based.
Data set [4] deals with MDA-MB-231. Nature of the data set: Induction of opsonization in human MDA-MB-231 cells assessed as increase in recruitment of anti-DNP antibody to cell surface at 1 uM measured after 5 to 10 mins at pH 6 to 7.4 by AlexaFluor-488-conjugated anti-DNP antibody based flow cytometry. The format is functional. In a few lines:
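Conjugate pre-incubated 1 h RT at 20 μM in 5 mM sodium phosphate pH 9.0, diluted, then pH adjusted with citrate buffer. MDA-MB-231 (350000 cells, suspension) exposed to 1 μM for 5 or 10 min, 37 °C, pH 7.4 or 6.0, washed, stained with 25 μg/mL anti-DNP-A488 30 min at 4 °C, PFA-fixed. Flow cytometry, ≥3000 events; fold over pH 7.4 antibody-only cells.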

Data set [5] relates to MDA-MB-231. Put plainly: Induction of opsonization in human MDA-MB-231 cells assessed as increase in recruitment of anti-DNP antibody to cell surface at 1 uM measured after 5 mins at pH 6 to 7.4 by AlexaFluor-488-conjugated anti-DNP antibody based immunofluorescence microscopic analysis. The format is functional. The procedure, abridged:
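MDA-MB-231 grown on poly-L-lysine coverslips (~70% confluent), exposed to 1 μM conjugate 5 min at 37 °C, pH 7.4 or 6.0, methanol-fixed, stained 1 h at 37 °C with anti-DNP-A488 at 40 μg/mL, Hoechst counterstain; imaged with 20× objective.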

A short description of data set [6]: Drug internalization in human MDA-MB-231 cells assessed as increase in fluorescence at 1 uM measured after 30 mins at pH 6 to 7.4 in presence of FITC-labeled anti-human IgG by flow cytometric method. The format is ADME, cell-based. To be noted: mda-mb-231, pH 6, 0.5 h. The procedure, abridged: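 Control for specificity: MDA-MB-231 treated with 1 μM conjugate at pH 7.4 or 6.0 (5–10 min, 37 °C), washed, then incubated ± 25 μg/mL FITC anti-human IgG in PBS/10% FBS, 30 min at 4 °C, fixed, read by flow cytometry.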
In general terms: In flow cytometry, cells or beads pass a laser one at a time.

Turning to `CC[C@H](C)[C@H](NC(=O)[C@@H]1CCCN1C(=O)[C@H](CC(N)=O)NC(=O)[C@H](CCC(N)=O)NC(=O)[C@H](CCC(=O)O)NC(=O)[C@@H](N)CCCCNc1ccc([N+](=O)[O-])cc1[N+](=O)[O-])C(=O)N[C@@H](Cc1ccc(O)cc1)C(=O)N[C@@H](Cc1c[nH]c2ccccc12)C(=O)N[C@@H](C)C(=O)N[C@@H](CCCNC(=N)N)C(=O)N[C@@H](Cc1ccc(O)cc1)C(=O)N[C@@H](C)C(=O)N[C@@H](CC(=O)O)C(=O)N[C@@H](Cc1c[nH]c2ccccc12)C(=O)N[C@@H](CC(C)C)C(=O)N[C@@H](Cc1ccccc1)C(=O)N[C@H](C(=O)N[C@H](C(=O)N1CCC[C@H]1C(=O)N[C@@H](CC(C)C)C(=O)N[C@@H](CC(C)C)C(=O)N[C@@H](CC(C)C)C(=O)N[C@@H](CC(C)C)C(=O)N[C@@H](CCC(=O)O)C(=O)N[C@@H](CC(C)C)C(=O)N[C@@H](C)C(=O)N[C@@H](CC(C)C)C(=O)N[C@@H](CC(C)C)C(=O)N[C@H](C(=O)N[C@@H](CC(=O)O)C(=O)N[C@@H](C)C(=O)N[C@@H](CC(=O)O)C(=O)N[C@@H](CCC(=O)O)C(=O)NCC(=O)N[C@H](C(=O)NCC(N)=O)[C@@H](C)O)C(C)C)[C@@H](C)O)[C@@H](C)O` (H-K(Dnp)EQNPIYWARYADWLFTTPLLLLELALLVDADEGTG-NH2), the Activity entry in the data set with MDA-MB-231 [1], with MDA-MB-231 [2] and in the data set with MDA-MB-231 [3] was “Non-Toxic” in each case. The result in the data set on MDA-MB-231 [4] and in the data set on MDA-MB-231 [5] was Active. In data set [6], the Drug uptake entry is given as “Not Active”.
